In the EternaBench riboswitch data:

Tested on: MS2 coat protein
Experiment: apparent Kd, MS2 coat protein; higher = weaker binding; RNA-MaP array; FMN 200 µM where present
Procedure, shortened: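 Binding was read on Illumina sequencing-chip clusters where stalled E. coli RNA polymerase had transcribed each design. A titration of SNAP-549-labelled MS2 coat protein began at 0.7 or 1.5 nM and doubled to 3 µM, once without ligand and once with constant ligand, in 100 mM Tris-HCl pH 7.5, 80 mM KCl, 4 mM MgCl2, BSA, DTT, yeast tRNA and Tween-20. The apparent Kd is the median of filtered per-cluster binding-curve fits, based on green signal normalised to red-channel RNA signal and control-cluster median Fmax.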

[1] = designed as: OFF switch for flavin mononucleotide, no ligand
[2] = ligand present: flavin mononucleotide, designed as: OFF switch for flavin mononucleotide
[3] = designed as: ON switch for flavin mononucleotide, no ligand
[4] = ligand present: flavin mononucleotide, designed as: ON switch for flavin mononucleotide

Row | Sequence | apparent Kd [1] [nM] | apparent Kd [2] [nM] | apparent Kd [3] [nM] | apparent Kd [4] [nM]
1 | CCUCCCUGAGGAUAUCCACCCUCAUACAUGAGGAUCACCCAUGUUCAACCCUGGGUUCCCGGAGAAGGCAGCUUCC | 260 | 263 |  | 
2 | CCUCCCUGAGGAUAUCCAUCCUCAUACAUGAGGAUCACCCAUGUUCAUCCGUGGCUACCCGGAGAAGGCAGCUCUG | 321 | 290 |  | 
3 | CCUCCGCAUUAGGAUAUCGUCACGGAAACGUGACGAGAAGGAAUGACAUGAGGAUCACCCAUGUUAACGUGAUG | 52.2 | 270 |  | 
4 | CCUCCUGGUCAGGAUAUCGGACGUUUUAUUCGACGAGAAGGGACCACAUGAGGAUCACCCAUGUGAUGAAGAAC | 42.4 | 182 |  | 
5 | CCUCGUUGGGAGGAUAUCCUUUUGGUUGGAGGAGGAGAAGGCUCGACAUGAGGAUCACCCAUGUGGGAUUUCCC | 62.4 | 194 |  | 
6 | CCUCUACAUGAGGAUCACCCAUGUGAGGAUAUAUGCCCAUUACGCCAAGGGCGUGAUGAUAGAAGGCACAGGGU | 22.4 | 71.1 |  | 
7 | CCUGCACAUGAGGAUCACCCAUGUCAGGAUAUCUCGCCGUGUGGAGCAACACGGUAUAAGAGAAGGGACACGGG | 28.7 | 25.7 |  | 
8 | CCUGCCAGGACAGGAUAUCUGAGCUGGGACAUGUCUUUUAAGGACAUGAGGAUCACCCAUGUUCAAGAGAAGGGUCAAGGGCGU | 401 | 210 |  | 
9 | CCUGUGGCAUGAGGAUAUGGUCAGCUUUGCUGACCAGAAGGCAUGUCAAUAGACAUGAGGAUCACCCAUGUAGUUAACACAGGA |  |  | 535 | 42.6
10 | CCUGUGUGAGGAUAUGGUGUUGGCAAAAAGGAAUAGCUCCUCCAGAAGGCACAUGAGGAUCACCCAUGUCGUGG | 15.2 | 36 |  | 
11 | CCUUGAUAAUAUCUUCACAUGAGGAUCACCCAUGUCGCUCGACAGGAUAUAUUUGAUUUGUUUAAGUAGAAGGGUCGCAGAUUC |  |  | 123 | 111
12 | CCUUUGAAGAUCCUAAAUUUCGACAUGAGGAUCACCCAUGUGCAGGAUAUCGUGCCAGUGAUGUACGAGAAGGGCAGACUCUGC | 54.3 | 58 |  | 
13 | CCUUUUGUAUAAGGAUAUGUAACAAGGCGUAGGUGGGUAGGACUUGCGCUUACAGAAGGUAUACAUGAGGAUCACCCAUGUCGA | 32.4 | 240 |  | 
14 | CGAACUCCGUAGAAGGGUGACAUGAGGAUCACCCAUGUGCGAGCGGAGGGAGUCAGCGGCUCGCCACAGGAUAUACGGAGCACG |  |  | 49.4 | 107
15 | CGACAUUACACAGGAUAUCCUCGACUUUGUCGAGGAGAAGGGUGUAAACAUGAGGAUCACCCAUGUAUAAUGUCGAAAUAUAAU |  |  | 221 | 28.9
16 | CGACCCUGAACGAAAUCAUGCAGUCAGGAUAUACAUGAGGAUCACCCAUGUGCGUACCAACUCGUGUAGAAGGGACUUUCAGGA | 15.6 | 32.3 |  | 
17 | CGACGAGUGGAGAAGGACUUUGACUAGCACAGGGUAGGAUAUCCACAUGAGGAUCACCCAUGUAGGAUACUUAUUGGGCCGCCU | 6.96 | 22.8 |  | 
18 | CGACGUUGGGAGAAGGAGUAAAAUACAUGAGGAUCACCCAUGUCAGGUGCUAGGAUAUCCUCGCGUGGCAGGGUCGGCCCGUGU |  |  | 97.2 | 32.7
19 | CGAGUUUUUGAGAAGGCAUAUAAUAAGAUUUCCCAUGUUAACAUGAGGAUCACCCAUGUUUAGUAUGAGGAUAUCAGUAGGUCG | 5.79 | 5.8 |  | 
20 | CGAUAAAGCUGAGGAUAUGAGAAUAGAAAGAAAUCAGAAGGCAGACAUGAGGAUCACCCAUGUGAGUUCUCGAGAUUACAUGGU | 250 | 529 |  | 
21 | CGAUAGGACAGAGGAUAUACACAUGAGGAUCACCCAUGUAAUUACAAUUCUUGUGGUUCUUCCAUGUAGAAGGCUGUCCUAUCG | 113 | 335 |  | 
22 | CGAUAUAACUCAGGAUAUCGGCAUGGGUAGAUUACAUGAGGAUCACCCAUGUGCAUGUCCCGGCACGAGAAGGGAGUAACGCAU |  |  | 290 | 47.8
23 | CGAUGUUAUGCAGGAUAUCUCUCUUGUUUGAGGAGAGAAGGGCAUAGGGAGACAUACGCCUUAUUACAUGAGGAUCACCCAUGU | 8.83 | 8 |  | 
24 | CGCAACAUACAGAAGGAGUUAUUGAGAGGUUUACUAGGAUAUGUUCACAUGAGGAUCACCCAUGUCGUUUGGGAUUUUGUUGCG | 125 | 51.3 |  | 
25 | CGCAAGUAUACAUGAGGAUCACCCAUGUAAGAUAGGGUAAUCAGAAGGUACAAUUAGAGAUAGAGUAAGGAUAUGAAAUUUGCG |  |  | 358 | 94.5
26 | CGCACUAUACAUGAGGAUCACCCAUGUUAAUAUGAGAUAGUCAGAAGGCAUUGUAUGAGAAAUUAUGAGGAUAUGAAUAGUGCG |  |  | 106 | 32.8
27 | CGCAUGCGUAGAAUUAGCUGCUGACAGGAUAUGACAUGAGGAUCACCCAUGUGAUUUAAGAAGAGUCAGAAGGGUCACGAUGCG | 7.8 | 13.5 |  | 
28 | CGCCAUUUAACAACGGCGCGGUCGAGAAGGGUACAUGAGGAUCACCCAUGUCACGUUCCUCCUGUACAGGAUAUCGUACGGGUA | 67 | 146 |  | 
